Screening data: PubChem, The Scripps Research Institute Molecular Screening Center
CHRM5 agonist: CHRM5 agonism in calcium assay; P08912; CHO-K1 hM5 cells, Fluo-8 calcium fluorescence; 0% DMSO wells, 100% maximal acetylcholine response; activation, % at 3 µM; 360,000 compounds, 0.19% hits; AID 624037;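 active = activation above the run's mean over test compounds plus 3 SD, cut at about 23% in these data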;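 also: signal is peak over basal fluorescence ratio across the kinetic read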
M5 antag: CHRM5 antagonism in calcium assay. P08912. CHO-hM5 cells, Fluo-8 calcium fluorescence, ACh EC80. inhibition, % at 3 µM. 360,000 compounds, 0.59% hits. AID 624040;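 active = inhibition above a per-plate cutoff, the mean of that plate's test compounds plus 3 SD, cut at about 27% in these data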
CHRM4 PAM: potentiates acetylcholine response at human M4 receptor | P08173 | CHO-K1 hM4/Gqi5, Fluo-8 calcium fluorescence, ACh EC20; 0% = ACh EC20, 100% = maximal ACh | activation, % at 3 µM | 360,000 compounds, 0.4% hits;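 active = activation above its plate's cutoff, the mean activation of sample wells plus 3 SD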
Target sequence (P08173 whole entry, looked up): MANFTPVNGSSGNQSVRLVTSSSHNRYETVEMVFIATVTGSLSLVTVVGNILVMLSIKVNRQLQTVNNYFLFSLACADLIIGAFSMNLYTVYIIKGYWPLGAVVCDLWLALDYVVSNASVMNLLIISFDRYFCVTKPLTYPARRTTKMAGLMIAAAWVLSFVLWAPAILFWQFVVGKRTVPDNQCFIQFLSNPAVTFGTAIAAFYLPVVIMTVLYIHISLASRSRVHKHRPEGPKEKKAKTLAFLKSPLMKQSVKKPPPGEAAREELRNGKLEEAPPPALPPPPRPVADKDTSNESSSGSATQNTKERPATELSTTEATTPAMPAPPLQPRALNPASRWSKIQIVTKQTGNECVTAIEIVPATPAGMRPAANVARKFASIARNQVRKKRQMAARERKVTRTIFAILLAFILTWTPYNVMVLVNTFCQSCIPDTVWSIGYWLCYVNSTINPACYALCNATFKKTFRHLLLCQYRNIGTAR
M5 PAM: potentiates acetylcholine response at human M5 receptor. P08912. CHO-K1 hM5, Fluo-8 calcium, ACh EC20 PAM; 0% = ACh EC20, 100% = ACh EC100. activation, % at 3 µM. 360,000 compounds, 0.3% hits. AID 624038;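 active = activation above the run cutoff, the mean activation of all test compounds plus 3 SD, cut at about 18% in these data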
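Measured by: Fluo-8 calcium fluorescence; material: human M5 receptor in CHO-K1 cells; schedule: Post-acetylcholine fluorescence recording 140 s; benchmarks: low control EC20 acetylcholine (0%), high control EC100 acetylcholine (100%); read-out: Max/basal fluorescence ratio as % of EC20–EC100 ACh window; compound: single dose, 3 µM nominal final test concentration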
CHRM4 antagonist: CHRM4 antagonism in calcium assay | P08173 | CHO-hM4 cells, ACh EC80, Fluo-8 calcium fluorescence | inhibition, % at 3 µM | 360,000 compounds, 0.73% hits | AID 624125;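 active = inhibition above its plate's cutoff, the mean inhibition of sample wells plus 3 SD, cut at about 27% in these data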
M4 ag: CHRM4 agonism in calcium assay. CHO-K1 hM4/Gqi5, Fluo-8 calcium fluorescence; vehicle 0%, full acetylcholine response 100%. 360,000 compounds, 0.14% hits. activation, % at 3 µM. P08173;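 active = activation above the run mean over all test wells plus 3 SD, cut at about 32% in these data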;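 also: peak over basal fluorescence ratio per well then scaled between controls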
A number is an active result. Compounds with a hit are over-represented: about 1.8% of the library has one in this group of screens.

For CC(=O)c1ccc(OCCCC(=O)OCC(=O)Nc2ccc3[nH]c(=O)[nH]c3c2)cc1 the results were CHRM5 agonist inactive, M5 antag inactive, CHRM4 PAM inactive, M5 PAM inactive, CHRM4 antagonist inactive and M4 ag inactive.
Screening C=CCC(CC=C)(NC(=O)c1ccccc1C)c1ccccc1 returned CHRM5 agonist inactive, M5 antag inactive, CHRM4 PAM inactive, M5 PAM 41.0, CHRM4 antagonist inactive and M4 ag inactive.
`Cc1ccc(S(=O)(=O)N(C)C[C@@H]2Oc3ccc(NC(=O)CCC(F)(F)F)cc3CC(=O)N([C@@H](C)CO)C[C@@H]2C)cc1` gave CHRM5 agonist inactive, M5 antag inactive, CHRM4 PAM inactive, M5 PAM inactive, CHRM4 antagonist inactive and M4 ag inactive.
`CSc1nncc(-c2ccc(F)cc2)n1` gave CHRM5 agonist inactive, M5 antag inactive, CHRM4 PAM inactive, M5 PAM inactive, CHRM4 antagonist inactive and M4 ag 33.
Screening O=S(=O)(c1ccc(NC(=S)NCc2cccnc2)cc1)N1CCCCC1 returned CHRM5 agonist inactive, M5 antag inactive, CHRM4 PAM inactive, M5 PAM inactive, CHRM4 antagonist 37.6 and M4 ag inactive.
Screening CN(C(=O)CSc1nc(-c2ccc(C(C)(C)C)cc2)c(C#N)c(=O)[nH]1)C1CCCCC1 returned CHRM5 agonist inactive, M5 antag inactive, CHRM4 PAM inactive, M5 PAM inactive, CHRM4 antagonist inactive and M4 ag inactive.
`O=C(O)c1ccc(CSc2nnc(COc3ccccc3)o2)cc1` gave CHRM5 agonist inactive, M5 antag inactive, CHRM4 PAM inactive, M5 PAM inactive, CHRM4 antagonist inactive and M4 ag inactive.
For Cc1ccc(S(=O)(=O)N2CCC(C)CC2)cc1[N+](=O)[O-] the results were CHRM5 agonist inactive, M5 antag inactive, CHRM4 PAM inactive, M5 PAM inactive, CHRM4 antagonist inactive and M4 ag inactive.
For Cn1cc([C@]2(O)C(=O)Nc3ccccc32)c2ccccc21 the results were CHRM5 agonist inactive, M5 antag inactive, CHRM4 PAM inactive, M5 PAM inactive, CHRM4 antagonist inactive and M4 ag inactive.
`Cc1cc([N+](=O)[O-])ccc1-c1ccc(/C=N/NC(=O)c2ccc(Br)o2)o1` gave CHRM5 agonist 246.4, M5 antag inactive, CHRM4 PAM inactive, M5 PAM inactive, CHRM4 antagonist inactive and M4 ag inactive.
`CN1CCC(C2(O)c3ccccc3CCc3ccccc32)CC1` gave CHRM5 agonist inactive, M5 antag 37, CHRM4 PAM inactive, M5 PAM inactive, CHRM4 antagonist 52 and M4 ag inactive.
For CN(C)CCNC(=O)c1cccc(S(=O)(=O)Nc2ccc(F)cc2)c1 the results were CHRM5 agonist inactive, M5 antag inactive, CHRM4 PAM inactive, M5 PAM inactive, CHRM4 antagonist inactive and M4 ag inactive.
`CCOC(=O)CSc1nnc(CNC(=O)c2ccc([N+](=O)[O-])cc2)n1C` gave CHRM5 agonist inactive, M5 antag inactive, CHRM4 PAM inactive, M5 PAM 22, CHRM4 antagonist inactive and M4 ag inactive.
For C#CCNC(=O)C[C@@H]1C[C@@]2(C(=O)OC)CCCCC=C2N(Cc2ccco2)C1=O the results were CHRM5 agonist inactive, M5 antag inactive, CHRM4 PAM inactive, M5 PAM inactive, CHRM4 antagonist inactive and M4 ag inactive.
`Cn1c2ccccc2c(=O)c2ccc(C#CC3(O)CCCCC3)cc21` gave CHRM5 agonist inactive, M5 antag inactive, CHRM4 PAM inactive, M5 PAM inactive, CHRM4 antagonist inactive and M4 ag 37.3.
Screening CCN(CC)C(=O)CSc1ccc(C(F)(F)F)cc1[N+](=O)[O-] returned CHRM5 agonist inactive, M5 antag inactive, CHRM4 PAM inactive, M5 PAM inactive, CHRM4 antagonist inactive and M4 ag inactive.
Screening CC(=O)Nc1ccc(N2C(=O)c3cccc4c(O)ccc(c34)C2=O)cc1 returned CHRM5 agonist 63.6, M5 antag 27.9, CHRM4 PAM inactive, M5 PAM inactive, CHRM4 antagonist 29.4 and M4 ag 146.7.
For Cc1ccccc1C(=O)NC1CCN(CC(=O)Nc2ccccc2)CC1 the results were CHRM5 agonist inactive, M5 antag inactive, CHRM4 PAM inactive, M5 PAM inactive, CHRM4 antagonist inactive and M4 ag inactive.
Cc1ccc(-n2nc3c(n2)/C(=N/O)CC/C3=N\O)cc1 was read as CHRM5 agonist inactive, M5 antag inactive, CHRM4 PAM inactive, M5 PAM 34, CHRM4 antagonist inactive and M4 ag inactive.
For CCc1cc(=O)oc2cc(OCC(=O)N(CC)CC)c(Cl)cc12 the results were CHRM5 agonist inactive, M5 antag inactive, CHRM4 PAM inactive, M5 PAM inactive, CHRM4 antagonist inactive and M4 ag inactive.
For Cc1ccc(S(=O)(=O)N2CCN(Cc3ccccc3)CC2)s1 the results were CHRM5 agonist inactive, M5 antag inactive, CHRM4 PAM inactive, M5 PAM inactive, CHRM4 antagonist inactive and M4 ag inactive.
CNC(=O)N1c2ccccc2CCc2ccccc21 was read as CHRM5 agonist inactive, M5 antag inactive, CHRM4 PAM inactive, M5 PAM inactive, CHRM4 antagonist inactive and M4 ag inactive.
For Cc1ccc(Cn2c(SCCN3CCCCC3)nc3c2c(=O)n(C)c(=O)n3C)cc1 the results were CHRM5 agonist inactive, M5 antag inactive, CHRM4 PAM inactive, M5 PAM inactive, CHRM4 antagonist inactive and M4 ag inactive.
Cc1ccc(NC(=O)CN(C)C(=O)C(Sc2ccccc2)c2ccccc2)cc1 (centres undefined) was read as CHRM5 agonist inactive, M5 antag inactive, CHRM4 PAM inactive, M5 PAM inactive, CHRM4 antagonist inactive and M4 ag inactive.
For Cc1ccc(C(=O)N/C(=C/c2ccccc2)C(=O)NCC2CCCO2)cc1 (centres undefined) the results were CHRM5 agonist inactive, M5 antag inactive, CHRM4 PAM inactive, M5 PAM 21.5, CHRM4 antagonist inactive and M4 ag inactive.
COc1cc(CNCCc2c[nH]c3ccccc23)ccc1OCc1ccc(F)cc1 was read as CHRM5 agonist inactive, M5 antag inactive, CHRM4 PAM inactive, M5 PAM inactive, CHRM4 antagonist 47.0 and M4 ag 47.3.
C/C(=N\Nc1nc2ccccc2s1)c1ccc(Br)s1 was read as CHRM5 agonist inactive, M5 antag inactive, CHRM4 PAM inactive, M5 PAM inactive, CHRM4 antagonist inactive and M4 ag inactive.
`O=[N+]([O-])c1ccc(N=Nc2c(Cl)cc(O)cc2Cl)cc1` gave CHRM5 agonist inactive, M5 antag 30, CHRM4 PAM inactive, M5 PAM inactive, CHRM4 antagonist inactive and M4 ag inactive.
CC(C)(CNC(=S)NCCc1ccccc1)CNC(=S)NCCc1ccccc1 was read as CHRM5 agonist inactive, M5 antag 28, CHRM4 PAM inactive, M5 PAM inactive, CHRM4 antagonist inactive and M4 ag inactive.
